The results in this text go back to ChEMBL document CHEMBL4014306, “Pyrazolopyrimidines as Potent Stimulators for Transient Receptor Potential Canonical 3/6/7 Channels” (J Med Chem, 2017).

As a reminder, the inhibition is how much of the control response was suppressed.

Calls of active or inactive are those of the source. No cut-off for these calls is given here.

Holding throughout (assay type): cell-based
The target in series [1] is T1, Short transient receptor potential channel 3 (Homo sapiens) (UniProt Q13507).
T1 sequence (whole entry): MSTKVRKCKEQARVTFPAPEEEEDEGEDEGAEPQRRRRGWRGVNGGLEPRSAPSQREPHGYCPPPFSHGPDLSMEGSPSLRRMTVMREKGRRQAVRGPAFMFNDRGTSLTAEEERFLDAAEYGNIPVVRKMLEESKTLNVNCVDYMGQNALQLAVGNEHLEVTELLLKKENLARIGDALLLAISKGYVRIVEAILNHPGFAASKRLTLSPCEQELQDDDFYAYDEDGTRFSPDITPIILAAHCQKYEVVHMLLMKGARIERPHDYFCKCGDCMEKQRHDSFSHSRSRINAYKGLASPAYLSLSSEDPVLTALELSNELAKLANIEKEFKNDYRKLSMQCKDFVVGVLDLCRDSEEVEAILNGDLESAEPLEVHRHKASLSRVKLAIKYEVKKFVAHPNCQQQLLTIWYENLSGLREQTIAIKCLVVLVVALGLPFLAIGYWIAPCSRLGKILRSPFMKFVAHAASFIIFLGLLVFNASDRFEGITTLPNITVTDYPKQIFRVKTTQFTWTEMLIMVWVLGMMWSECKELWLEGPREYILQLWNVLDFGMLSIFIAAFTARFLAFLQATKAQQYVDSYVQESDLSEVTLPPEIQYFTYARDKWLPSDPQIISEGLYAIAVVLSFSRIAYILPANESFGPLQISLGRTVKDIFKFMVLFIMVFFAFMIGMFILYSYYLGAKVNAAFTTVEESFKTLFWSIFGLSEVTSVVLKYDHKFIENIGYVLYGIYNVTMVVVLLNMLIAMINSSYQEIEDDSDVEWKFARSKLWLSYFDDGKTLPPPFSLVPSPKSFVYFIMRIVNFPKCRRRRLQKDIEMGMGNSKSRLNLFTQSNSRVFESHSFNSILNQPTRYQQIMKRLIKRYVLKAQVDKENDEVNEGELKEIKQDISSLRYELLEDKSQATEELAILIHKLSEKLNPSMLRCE
Briefly: Agonist activity at human TRPC3 expressed in HEK293 cells assessed as induction of membrane depolarization measured for 2.5 mins in presence of 0.5 mM Ca2+ by FLIPR membrane potential dye-based fluorescence assay. In outline:
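HEK293 cells stably expressing human TRPC3, run on a FlexStation at 32 °C. Loaded with FMP dye, or Fluo-type Ca2+ dye with 2 mM probenecid. Extracellular NaCl/HEPES saline, pH 7.4, with 2 mM Ca2+ (standard) or 0.5 mM Ca2+. Read as F/F0. In 0.5 mM Ca2+, FMP EC50 from a Hill fit, n = 6.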

Series [2] concerns HEK293. Briefly: Induction of membrane potential depolarization in HEK293 cells measured for 2.5 mins by FLIPR assay. The conditions noted are these: human, hek293, 2.5 min. In outline:
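Parental HEK293 cells on a FlexStation at 32 °C, loaded with Fluo4-AM or FMP dye, in 2 mM Ca2+ extracellular saline, pH 7.4. Compound added and fluorescence read as F/F0.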

Series [3] addresses T1, Short transient receptor potential channel 3 (Homo sapiens). Briefly: Agonist activity at human TRPC3 expressed in HEK293 cells assessed as induction of channel current at 10 uM measured for 2.5 mins in presence of 0.5 mM Ca2+ by whole cell patch-clamp method. In a few lines: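 Whole-cell recording of human TRPC3 HEK293 cells in bath with 0.5 mM Ca2+. Pipette had 400 nM free Ca2+ buffered by BAPTA. Ramps +100 to −100 mV every 1 s. Compound at 10 μM applied by perfusion; I–V compared against basal.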
Background: Patch clamp records ionic current or voltage across a cell membrane.

Series [4] has as its target Transient receptor potential cation channel subfamily V member 1 (Homo sapiens) (UniProt Q8NER1). Briefly: Inhibition of human TRPV1 expressed in HEK293 cells assessed as decrease in capsaicin-evoked increase in intracellular calcium level at 22 uM preincubated for 2 mins followed by capsaicin addition measured for 2.5 mins by Fluo8-AM dye-based fluorescence assay relative to control. In a few lines:
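Same TRP panel as for the stimulation tests, with FMP dye for TRPC4 and M5 and Fluo8-AM for TRPA1, V1 and M8. Compound applied for 2 min before the channel agonist (TRPC4: 1 μM DAMGO). Inhibition of the agonist response measured on a FlexStation at 32 °C.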

For series [5], the target named is T2, Short transient receptor potential channel 3 (Rattus norvegicus) (UniProt Q9JMI9).
T2 sequence (whole entry): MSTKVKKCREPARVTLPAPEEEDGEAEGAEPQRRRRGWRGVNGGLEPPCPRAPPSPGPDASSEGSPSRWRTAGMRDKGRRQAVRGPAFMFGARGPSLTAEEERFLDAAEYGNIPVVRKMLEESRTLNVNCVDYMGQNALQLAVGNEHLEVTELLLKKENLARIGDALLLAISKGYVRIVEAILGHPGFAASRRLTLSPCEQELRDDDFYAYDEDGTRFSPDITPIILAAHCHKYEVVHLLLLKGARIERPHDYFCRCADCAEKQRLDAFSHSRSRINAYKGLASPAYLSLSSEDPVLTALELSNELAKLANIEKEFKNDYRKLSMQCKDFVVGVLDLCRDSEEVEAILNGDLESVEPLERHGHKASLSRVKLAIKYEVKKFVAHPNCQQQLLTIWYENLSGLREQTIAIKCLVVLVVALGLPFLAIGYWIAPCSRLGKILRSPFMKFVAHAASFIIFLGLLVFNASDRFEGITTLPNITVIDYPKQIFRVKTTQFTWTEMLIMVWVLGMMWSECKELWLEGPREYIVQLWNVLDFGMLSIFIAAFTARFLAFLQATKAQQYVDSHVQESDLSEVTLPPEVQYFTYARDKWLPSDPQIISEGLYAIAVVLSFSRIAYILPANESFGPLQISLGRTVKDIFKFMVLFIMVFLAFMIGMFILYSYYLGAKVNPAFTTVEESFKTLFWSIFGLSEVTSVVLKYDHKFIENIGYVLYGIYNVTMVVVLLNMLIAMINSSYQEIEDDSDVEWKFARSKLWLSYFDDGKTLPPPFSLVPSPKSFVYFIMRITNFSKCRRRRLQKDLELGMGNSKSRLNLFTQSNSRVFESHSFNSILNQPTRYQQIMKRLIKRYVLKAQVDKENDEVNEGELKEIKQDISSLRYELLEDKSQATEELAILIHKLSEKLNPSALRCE
Briefly: Agonist activity at TRPC3 in rat primary glomerular mesangial cells assessed as increase in intracellular calcium level at 1 uM by Fluo4-AM dye-based fluorescence assay. In a few lines: (§1)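 Rat glomerular mesangial cells, isolated by graded sieving from male Sprague–Dawley rats, collagenase-digested, cultured in RPMI 1640 with 17% FBS. Grown overnight on coverslips, then loaded with 10 μM Fluo4-AM and 0.02% pluronic F-127 for 1 h at 37 °C in 1 mM Ca2+ saline, pH 7.4. Compound at 1 μM. Confocal imaging, ex 488/em 515 nm, read as F/F0. For the 2-APB condition, 30 μM 2-APB for 2 min beforehand and kept during compound application.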
Background: Calcium assays in cells follow changes in intracellular calcium, usually with a dye or a luminescent sensor.

Series [6] is filed under the species Rattus norvegicus. In words: Agonist activity at TRPC6 in rat primary glomerular mesangial cells assessed as increase in intracellular calcium level at 1 uM by Fluo4-AM dye-based fluorescence assay. In a few lines: as §1

Transient receptor potential cation channel subfamily V member 1 (Homo sapiens), sequence (Q8NER1 whole entry): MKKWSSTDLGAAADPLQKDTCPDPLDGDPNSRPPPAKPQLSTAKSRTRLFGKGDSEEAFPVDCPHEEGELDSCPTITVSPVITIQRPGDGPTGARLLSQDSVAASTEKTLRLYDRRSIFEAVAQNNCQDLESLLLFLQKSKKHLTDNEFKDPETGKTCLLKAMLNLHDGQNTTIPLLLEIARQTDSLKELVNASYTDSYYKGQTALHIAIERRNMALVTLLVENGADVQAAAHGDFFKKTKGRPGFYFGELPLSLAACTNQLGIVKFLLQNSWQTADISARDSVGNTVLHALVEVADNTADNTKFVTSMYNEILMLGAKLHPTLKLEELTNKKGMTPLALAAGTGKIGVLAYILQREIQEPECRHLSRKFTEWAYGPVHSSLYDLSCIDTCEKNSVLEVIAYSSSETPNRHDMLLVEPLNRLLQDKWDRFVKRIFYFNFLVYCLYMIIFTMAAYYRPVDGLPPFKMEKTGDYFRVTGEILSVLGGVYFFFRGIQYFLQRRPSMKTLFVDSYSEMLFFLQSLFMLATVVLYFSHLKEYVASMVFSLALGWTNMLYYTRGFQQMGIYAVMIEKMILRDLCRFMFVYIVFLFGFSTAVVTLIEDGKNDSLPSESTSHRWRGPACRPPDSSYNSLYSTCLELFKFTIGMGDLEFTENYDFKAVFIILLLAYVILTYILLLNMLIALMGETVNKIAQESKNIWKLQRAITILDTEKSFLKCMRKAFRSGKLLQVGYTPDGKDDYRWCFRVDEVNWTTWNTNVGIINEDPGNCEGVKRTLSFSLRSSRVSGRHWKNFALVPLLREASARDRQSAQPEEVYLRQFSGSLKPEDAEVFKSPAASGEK

Consider `CCOC(=O)N1CCC(c2cc(O)n3nc(C)c(-c4ccc(F)cc4)c3n2)CC1`, for which the Activity result was “Dose-dependent effect” in series [1] and “Non-Toxic” in series [2]. Besides, the outcome in series [3] was Active.
Take `CCOC(=O)N1CCC(c2cc(O)n3nc(C)c(-c4ccc(C(F)(F)F)cc4)c3n2)CC1`: the inhibition in series [4] was less than 20%.
On to `Cc1nn2c(O)cc(C3CCN(C(=O)OCc4ccccc4)CC3)nc2c1-c1ccc(F)cc1`, for which the result in series [5] and in series [6] was Active.
